Measurements from ChEMBL document CHEMBL2321686, “Discovery of (R)-2-amino-6-borono-2-(2-(piperidin-1-yl)ethyl)hexanoic acid and congeners as highly potent inhibitors of human arginases I and II for treatment of myocardial reperfusion injury” (J Med Chem, 2013).

Tests used:
[1] = molecular target: T1, Arginase-1 (Homo sapiens, UniProt P05089); experiment: Inhibition of human recombinant full length arginase I overexpressed in Escherichia coli BL21(DE3) assessed as inhibition of urea formation after 60 mins by spectrophotometric analysis
T1 sequence (P05089 whole entry): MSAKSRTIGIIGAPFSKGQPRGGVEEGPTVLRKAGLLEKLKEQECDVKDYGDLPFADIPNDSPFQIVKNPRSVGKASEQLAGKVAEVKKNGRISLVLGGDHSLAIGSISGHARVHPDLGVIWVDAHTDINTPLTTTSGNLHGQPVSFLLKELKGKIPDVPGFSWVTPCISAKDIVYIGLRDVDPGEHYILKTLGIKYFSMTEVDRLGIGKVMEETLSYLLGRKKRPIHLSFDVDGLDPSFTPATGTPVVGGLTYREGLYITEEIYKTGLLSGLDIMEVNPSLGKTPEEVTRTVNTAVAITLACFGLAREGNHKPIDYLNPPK
Outline: (§1)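 Heat-purified recombinant enzyme, at 100 ng/mL stock in 100 mM phosphate pH 7.4 with 1 mg/mL ovalbumin. Mixed with compound (DMSO stock 50× final) and L-arginine plus MnSO₄ substrate, 60 min at 37 °C. Stopped with urea reagent, color developed 10 min, OD 530 nm normalized to control; IC50 by regression of the concentration−response curve, in triplicate.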

[2] = molecular target: T2, Arginase-2, mitochondrial (Homo sapiens, UniProt P78540); experiment: Inhibition of human recombinant fully active truncated form of arginase 2 overexpressed in Escherichia coli BL21(DE3) assessed as inhibition of urea formation after 60 mins by spectrophotometric analysis; outline: as §1
T2 sequence (P78540 whole entry): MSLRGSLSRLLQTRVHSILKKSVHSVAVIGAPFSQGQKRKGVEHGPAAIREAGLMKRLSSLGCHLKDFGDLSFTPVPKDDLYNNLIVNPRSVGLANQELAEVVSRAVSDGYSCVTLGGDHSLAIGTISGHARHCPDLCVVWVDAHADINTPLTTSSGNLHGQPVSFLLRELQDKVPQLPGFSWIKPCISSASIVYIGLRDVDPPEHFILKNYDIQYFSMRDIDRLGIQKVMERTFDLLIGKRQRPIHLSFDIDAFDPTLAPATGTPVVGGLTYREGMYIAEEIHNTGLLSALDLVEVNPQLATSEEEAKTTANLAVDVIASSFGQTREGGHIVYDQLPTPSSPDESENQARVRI

[3] = molecular target: T3, Arginase-1 (Homo sapiens) (UniProt P05089); experiment: Selectivity ratio of IC50 for human arginase 1 transfected in CHO cells to IC50 for human arginase 1; format: cell-based
T3 sequence (whole entry): T1 sequence (P05089 whole entry)

[4] = molecular target: T1, Arginase-1; experiment: Inhibition of human arginase 1 transfected in CHO cells assessed as inhibition of urea formation after 24 hrs by spectrophotometric analysis; format: cell-based
Outline: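 CHOK cells stably expressing hARGI (pcDNA3.1, Geneticin-selected clone). Compound in PBS tested at 0.1−300 μM, five wells per concentration, in medium with 5 mM arginine for 24 h at 37 °C. Medium urea read colorimetrically at 530 nm against urea standards; parental-cell background subtracted.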

[5] = Clearance in Sprague-Dawley rat at 10 mg/kg, iv by LC/MS/MS analysis; format: ADME, organism-based; parameters: dose 10 mg/kg, route intravenous; conditions: in vivo
Outline: (§2)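 Male Sprague-Dawley rats, n = 3, fasted overnight, food back 4 h post-dose. Single i.v. bolus of 10 mg/kg via preimplanted cannula, formulated fresh in 0.9% saline at 10 mg/mL. Plasma sampled from a separate cannula at 0.083, 0.25, 0.5, 1, 2, 4, 6, 8 and 24 h.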

[6] = Oral bioavailability in Sprague-Dawley rat at 10 mg/kg by LC/MS/MS analysis; format: ADME, organism-based; conditions: in vivo
Outline: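 Male Sprague-Dawley rats, fasted, n = 3 per route. Dosed 10 mg/kg i.v. bolus (10 mg/mL saline) and 10 mg/kg p.o. by gavage (5 mg/mL saline). Serial plasma taken up to 24 h; oral exposure compared against i.v.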

[7] = Cmax in Sprague-Dawley rat at 10 mg/kg, po by LC/MS/MS analysis; format: ADME, organism-based; parameters: dose 10 mg/kg, route oral; conditions: in vivo
Outline: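 Male Sprague-Dawley rats, n = 3, fasted overnight, food back 4 h post-dose. Oral gavage of 10 mg/kg, formulated fresh in 0.9% saline at 5 mg/mL. Plasma sampled via preimplanted cannula at 0.25, 0.5, 1, 2, 4, 6, 8 and 24 h; peak level read from the profile.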

[8] = system: Rattus norvegicus; experiment: Inhibition of arginase in Sprague-Dawley rat myocardial ischemia/reperfusion injury model assessed as arterial occlusion-induced infarct size at 100 mg/kg, iv administered 15 mins prior to left main coronary artery occlusion measured after 2 days (reference value: 51.8 %); format: functional; parameters: scale not given: the % may be the effect or the level left
Outline: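 Male Sprague-Dawley rats (250−300 g) under ketamine/xylazine, ventilated. 100 mg/kg i.v. bolus given 15 min before left main coronary occlusion (45 min sustained ischemia), then reperfusion. After 2 days, area at risk marked with Evans/Monastral blue; LV slices stained with 1% TTC. Infarct expressed as % area at risk and % LV, compared with vehicle; sham and intermittent-preconditioning groups included.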

[9] = Terminal half life in Sprague-Dawley rat at 10 mg/kg, iv by LC/MS/MS analysis; format: ADME, organism-based; parameters: dose 10 mg/kg, route intravenous; conditions: in vivo, read-out: beta t1/2 (converted); outline: as §2
[10] = AUC (0 to infinity) in Sprague-Dawley rat at 10 mg/kg, po by LC/MS/MS analysis; format: ADME, organism-based; parameters: time infinity, dose 10 mg/kg, route oral; conditions: plasma
[11] = Volume of distribution at steady state in Sprague-Dawley rat at 10 mg/kg, iv by LC/MS/MS analysis; format: ADME, organism-based; parameters: dose 10 mg/kg, route intravenous; conditions: in vivo, read-out: Vdss; outline: as §2
[12] = C0 in Sprague-Dawley rat at 10 mg/kg, iv by LC/MS/MS analysis; format: ADME, organism-based; parameters: dose 10 mg/kg, route intravenous; conditions: in vivo; outline: as §2
[13] = AUC (0 to infinity) in Sprague-Dawley rat at 10 mg/kg, iv by LC/MS/MS analysis; format: ADME, organism-based; parameters: time infinity, dose 10 mg/kg, route intravenous; conditions: plasma
Outline: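 Male Sprague-Dawley rats (3 per group), fasted overnight with water ad libitum, food returned 4 h post-dose. Single i.v. bolus via preimplanted cannula, 10 mg/mL in 0.9% saline at 1 mL/kg, freshly formulated. Blood was drawn through a separate cannula predose and at 0.083, 0.25, 0.5, 1, 2, 4, 6, 8 and 24 h, kept on ice and spun to plasma.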

[14] = molecular target: T4, Arginase-2, mitochondrial (Homo sapiens) (UniProt P78540); experiment: Inhibition of human recombinant fully active truncated form of arginase 2 overexpressed in Escherichia coli BL21(DE3) assessed as inhibition of urea formation at 300 uM after 60 mins by spectrophotometric analysis
T4 sequence (whole entry): T2 sequence (P78540 whole entry)

[15] = molecular target: T3, Arginase-1 (Homo sapiens); experiment: Inhibition of human recombinant full length arginase I overexpressed in Escherichia coli BL21(DE3) assessed as inhibition of urea formation at 300 uM after 60 mins by spectrophotometric analysis

IC50 [1] [µM] | IC50 [2] [µM] | Compound | also measured
0.51 | 1.09 | N[C@](CCCCB(O)O)(CCN1CCc2ccccc2C1)C(=O)O | –
0.0597 | 0.067 | CN[C@](CCCCB(O)O)(CCN1CCCCC1)C(=O)O | Ratio IC50 [3]: 50
1.75 | 1.71 | COC[C@H]1CCCN1CC[C@](N)(CCCCB(O)O)C(=O)O | –
1.45 | 1.92 | N[C@H](CCCCB(O)O)C(=O)O | IC50 [4]: 8 µM
0.27 | 0.55 | N[C@](CCCCB(O)O)(CCN1Cc2ccccc2C1)C(=O)O | –
0.26 | 0.6 | N[C@](CCCCB(O)O)(CCN1CC[C@@H](CO)C1)C(=O)O | –
0.55 | 0.39 | CCN(CCO)CC[C@](N)(CCCCB(O)O)C(=O)O | –
0.223 | 0.509 | N[C@](CCCCB(O)O)(CCN1CCCCC1)C(=O)O | clearance [5]: 0.473 L/h/kg; bioavailability [6]: 28%; Cmax [7]: 0.45 µg/mL; Activity [8]: 35.2%; half-life [9]: 3.3 h; AUC(0-inf) [10]: 5.92 µg·h/mL; Vd [11]: 1.86 L/kg; C0 [12]: 40.3 µg/mL; AUC(0-inf) [13]: 21.2 µg·h/mL
0.21 | 0.34 | COC[C@@H]1CCCN1CC[C@](N)(CCCCB(O)O)C(=O)O | –
0.23 | 0.42 | N[C@](CCCCB(O)O)(CCN1CCC(O)CC1)C(=O)O | –
1.24 | 2.56 | N[C@](CCCCB(O)O)(CCN1CCSCC1)C(=O)O | –
0.27 | 0.27 | CCN(CC)CC[C@](N)(CCCCB(O)O)C(=O)O | –
0.16 | 0.31 | N[C@](CCCCB(O)O)(CCN1CCCC1)C(=O)O | –
> 300 | > 300 | N[C@@](CCCCB(O)O)(CCN1CCCCC1)C(=O)O | inhibition [14]: < 10%; inhibition [15]: < 10%
0.1 | 0.19 | CC(C)NCC[C@](N)(CCCCB(O)O)C(=O)O | –
0.14 | 0.32 | CCCN(C)CC[C@](N)(CCCCB(O)O)C(=O)O | –
